Measurements pooled from the literature.
Lines come from different studies, so protocols differ.
ABCG2: Broad substrate specificity ATP-binding cassette transporter ABCG2 (ABCG2, Homo sapiens, UniProt Q9UNQ0)

C[C@H](C(=O)N1Cc2c(-c3ccc(C(=O)N4CCCc5ccccc54)cc3)cnn2C[C@H]1C)c1ccccc1
Papp B→A (ABCG2; dog, MDCK-MDR1): 8.4 ×10⁻⁶ cm/s

C/C(O)=C(\C#N)C(=O)Nc1ccc(C(F)(F)F)cc1
Papp B→A (ABCG2; Caco-2; 1 µM, 2 h, pH 7.4): 33.4 ×10⁻⁶ cm/s

COc1cc(/C=N\NC(=O)c2ccc(Br)cc2)ccc1OC(=O)c1cccs1
IC50 (K562; cell growth or viability): 32.4 µM

CO[C@@H](C(=O)N1Cc2c(-c3ccc(C(=O)N4CCCc5ccccc54)cc3)cnn2C[C@H]1C(C)C)c1cnn(C)c1 (single isomer, unassigned)
Papp B→A (ABCG2; dog, MDCK-MDR1): 33.7 ×10⁻⁶ cm/s

CCOC(=O)[C@@]12C[C@@H]1[C@@H](n1ccc3c(NC)nc(C#Cc4ccc(Cl)s4)nc31)[C@H](O)[C@@H]2O
concentration (male Sprague-Dawley rat, plasma; oral, 1 mg/kg, 2 h): 5.92 ng/mL

Cc1cc(C)cc(NC(=O)CN(C)S(=O)(=O)c2ccc3[nH]c4c(c3c2)CCCC4)c1
IC50 (K562; cell growth or viability): 12.8 µM

C[C@@H]1Cn2ncc(-c3ccc(C(=O)N4CCCc5ccccc54)cc3)c2CN1C(=O)Cc1ccccc1
Papp B→A (ABCG2; dog, MDCK-MDR1): 16 ×10⁻⁶ cm/s

CCc1cc(-c2noc(-c3cc(OC)nc(C4CCCC4)c3)n2)cc(C)c1OC[C@@H](O)CO
concentration (Wistar rat, plasma; oral, 1 mg/kg, 3 h, single dose): 62.7 ng/mL

O=C(O)CSc1nnc(Br)n1-c1ccc(C2CC2)c2ccccc12
inhibition (ABCG2; transporter uptake, inhibitor; Caco-2; 30 µM, 2 h): 27%

COc1ccc2c(=O)n(C)c(-c3ccccc3)nc2c1
concentration (male Sprague-Dawley rat, lung; oral, 30 mg/kg, 15 min, single dose): 15.3 ng/g

C/N=C(/NC)c1ccc(NC(=O)/C=C/c2ccc(/C=C/C(=O)Nc3ccc(/C(=N\C)NC)cc3)cc2)cc1
IC50 (K562; cell growth or viability): 4.31 µM

Cc1noc(C)c1Cn1cc(N2C(=O)CN(Cc3cccc(O)c3)C2=O)cn1
concentration (male Sprague-Dawley rat, plasma; oral, 100 mg/kg, 12 h): 11.4 ng/mL

CCCN/C(=N/C)c1ccc(NC(=O)c2ccc(C(=O)Nc3ccc(/C(=N\C)NCCC)cc3)cc2)cc1
IC50 (K562; cell growth or viability): 10.1 µM

COc1cc(Nc2ncc(F)c(Nc3ccc4c(n3)NC(=O)C(C)(C)O4)n2)cc(OC)c1OC
Ki (ABCG2; transporter uptake, inhibitor; cell membranes): 0.065 µM

CCC1(C)CC(OC(=O)CSc2nnc(N)[nH]2)C2(C)C(C)CCC3(CCC(=O)C32)C(C)C1O (stereo not drawn)
IC50 (K562; cell growth or viability): 21.3 µM

CO[C@H](C(=O)N1Cc2c(-c3ccc(C(=O)N4CCCc5ccccc54)cn3)cnn2C[C@H]1C(C)C)c1cnn(C)c1 (single isomer, unassigned)
Papp B→A (ABCG2; dog, MDCK-MDR1): 30.6 ×10⁻⁶ cm/s

COc1cccc(-c2n[nH]c(SCc3ccccn3)n2)c1OC
concentration (female Sprague-Dawley rat, plasma; oral, 100 mg/kg, 1 h, single dose): 62200 ng/mL

CSc1nc2nnnc(O)c2s1
IC50 (K562; cell growth or viability): > 640 µM
